Screening data as filed in PubChem BioAssay.
Most compounds without a hit are left out; they make up all but 4% or so of the library.
MDM2 E3 inh: Mdm2 E3 ligase (human) inhibition; Q00987; cell-based MDM2 ubiquitination luciferase reporter, 2 h; 0 = plate control, 100 = twice control, blank-subtracted; signal enhancement, % at 5 µM; 210,000 compounds, 0.11% hits; AID 1230;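 active means signal enhancement of 30% or more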;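 further: luminescence tracks abundance of the self-degrading MDM2-luciferase fusion protein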
Target sequence (Q00987 whole entry, looked up, the tested form may be a part): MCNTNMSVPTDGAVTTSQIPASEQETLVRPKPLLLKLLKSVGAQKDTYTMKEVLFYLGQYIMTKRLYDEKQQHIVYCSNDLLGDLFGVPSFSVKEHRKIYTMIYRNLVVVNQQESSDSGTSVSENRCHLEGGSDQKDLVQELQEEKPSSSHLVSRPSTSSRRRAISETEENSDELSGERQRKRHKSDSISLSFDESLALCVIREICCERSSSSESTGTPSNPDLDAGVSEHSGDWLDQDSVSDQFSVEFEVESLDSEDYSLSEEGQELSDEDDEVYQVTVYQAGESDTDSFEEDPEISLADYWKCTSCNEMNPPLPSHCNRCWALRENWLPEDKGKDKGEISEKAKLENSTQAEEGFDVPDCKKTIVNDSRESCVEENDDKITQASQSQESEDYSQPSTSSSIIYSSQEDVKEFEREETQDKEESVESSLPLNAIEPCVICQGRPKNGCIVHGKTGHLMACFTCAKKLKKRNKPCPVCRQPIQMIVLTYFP
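Buffer or medium: Cells held in DMEM | Assay system: Stable mammalian line carrying autodegrading MDM2–luciferase fusion reporter | Quantity: 2000 cells/well | Times: 4 h settle plus 2 h compound, 37 °C | Doses: One concentration, 5 µM, with 0.2% DMSO | Technique: Luminescence with SteadyLite reagent, 15 min at room temperature | Benchmarks: Plate controls and plate blanks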
RAM network inh: yeast RAM network inhibition. inhibition, % at 50 µM. AID 868. 190,000 compounds, 1.8% hits. S. cerevisiae dse1pr::URA3 reporter, 5-FOA growth OD615, 2 d; analog-sensitive cbk1-as2 kinase mutant strain;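 active means inhibition above a set limit, 3 SD over mean compound inhibition, cut at about 8.4% in these data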;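 further: 0% = DMSO-only wells with no growth and 100% = 10 µM 1-NA-PP1 full growth; inhibition rescues growth on 5-FOA so higher OD means more RAM inhibition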
BB579 growth dn: reduces growth of yeast BB579 in restrictive medium | S. cerevisiae BB579 growth, OD615, 48 h | inhibition, % at 10 µM | 140,000 compounds, 0.51% hits | AID 804;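 active means inhibition above a set limit, 3 SD over the mean compound inhibition, cut at about 44% in these data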
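Material: Saccharomyces cerevisiae DeaD strain BB579, replicative lifespan model yeast; buffer or medium: CSMM-D restrictive synthetic medium containing dextrose (glucose); compound: 10 µM single dose, DMSO 0.25%; timing: 48 h compound exposure at 30 °C after 4 h preincubation; signal: turbidity as optical density at 615 nm; benchmarks: positive control amphotericin B 10 µg/mL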
INS promoter inh: TRM-6 insulin promoter activity inhibition; 130,000 compounds, 0.9% hits; AID 1273; inhibition, % at 2 µM; TRM-6 cells, insulin promoter-eGFP reporter, imaging; reporter expression induced with tamoxifen;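 active means inhibition above the mean plus 3 SD, with well images judged a real hit on visual review, cut at about 60% in these data, passing the limit was not always enough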
Yeast lifespan up: extends the lifespan of yeast | inhibition of the nicotinamide effect, % at 10 µM | S. cerevisiae growth with nicotinamide, OD615; deaD strain in restrictive glucose medium | 130,000 compounds, 0.68% hits;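 active means inhibition above a set limit, placed 3 SD over the median of all compounds, cut at about 26% in these data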;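 further: 0% = nicotinamide-treated wells and 100% = cells grown without nicotinamide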
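Assay system: DeaD-strain S. cerevisiae. Medium: CSMM-D glucose medium, restrictive. Reagent: nicotinamide, 1.5 mM, co-present with compound. Compound: 10 µM single point, 0.25% DMSO. Schedule: culture preincubation 4 h, compound exposure 48 h, both 30 °C. Detection: absorbance at 615 nm.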
Measles CPE: protection of cells from measles virus | 140,000 compounds, 1.5% hits | protection (pct of control), % at 4 µM | Measles virus-infected cells, CPE protection, absorbance; in the data active means protection mostly above about 24%, no sharp cut-off; inactive means mostly below about 26%
The depositor's hits bear a star.

Results for Cn1c(=O)n(C)c2cc([N+](=O)[O-])c(N3CCN(C(=O)C(C)(C)C)CC3)cc21 ?
MDM2 E3 inh: -18; RAM network inh: -1; INS promoter inh: 71*

How did Clc1ccccc1/C=C/c1nc(-c2cccnc2)no1 do in these assays?
MDM2 E3 inh: -16

How did C=CCN(C(=O)CNC(=O)c1ccco1)C(C(=O)NC1CCCCC1)c1ccccc1 (stereo not drawn) do in these assays?
MDM2 E3 inh: -3; RAM network inh: 9.2*; BB579 growth dn: -22; Yeast lifespan up: -19; Measles CPE: 5

How did COc1ccc(CN2CCN(C(=O)CC(C)C)CC2)cc1OC do in these assays?
MDM2 E3 inh: 6; RAM network inh: 0; BB579 growth dn: -6; INS promoter inh: -13; Yeast lifespan up: -14; Measles CPE: 5

Results for Cc1cccc(C(=O)CC(=O)c2cc(Cl)ccc2O)c1 ?
MDM2 E3 inh: 15; RAM network inh: -1; BB579 growth dn: 83*; INS promoter inh: -17; Yeast lifespan up: -6; Measles CPE: 0

Results for CCCCOC(=O)Nc1ccc(S(=O)(=O)Nn2cnnc2)cc1 ?
MDM2 E3 inh: -8; RAM network inh: -1; BB579 growth dn: -34; INS promoter inh: 0; Yeast lifespan up: -11; Measles CPE: 18*

What do the screens show for `S=c1[nH]nc(-c2cccs2)n1/N=C/c1c(Cl)cccc1Cl`?
MDM2 E3 inh: -13; RAM network inh: 3; INS promoter inh: -13

What do the screens show for `CCC(=O)c1ccc(Oc2ccc(C(=O)c3ccc(C)cc3)cc2[N+](=O)[O-])cc1`?
MDM2 E3 inh: -10; RAM network inh: 11*; BB579 growth dn: -27; INS promoter inh: -62; Yeast lifespan up: 2; Measles CPE: 20

How did Cc1nc2ccccc2c2c1C(=O)N(C(C)C)C2=O do in these assays?
MDM2 E3 inh: -14; RAM network inh: 1; BB579 growth dn: -61; INS promoter inh: 15; Yeast lifespan up: -10; Measles CPE: 26

What do the screens show for `COC(=O)c1[nH]c2ccccc2c1NC(=O)CNC1CCCCC1`?
MDM2 E3 inh: -7; RAM network inh: 1; BB579 growth dn: -15; Yeast lifespan up: -5; Measles CPE: 2

How did NC(=S)N/N=C/c1ncc(C(F)(F)F)cc1Cl do in these assays?
MDM2 E3 inh: -11

What do the screens show for `COc1ccc(CN2CCN(C(=O)CC(C)C)CC2)c2ccccc12`?
MDM2 E3 inh: 12; RAM network inh: 0; BB579 growth dn: 11; INS promoter inh: 75*; Yeast lifespan up: -5; Measles CPE: 5

Results for CCN(CC)S(=O)(=O)c1ccc(C2=NOC3(C2)N(C)c2ccccc2C3(C)C)cc1 (stereo not drawn) ?
MDM2 E3 inh: -10; RAM network inh: 6; BB579 growth dn: -33; INS promoter inh: -45; Yeast lifespan up: 3; Measles CPE: 38*

How did CCN(CC)c1ccc(C(=O)O)cc1 do in these assays?
MDM2 E3 inh: -19; RAM network inh: 1; BB579 growth dn: -14; Yeast lifespan up: 2; Measles CPE: 4

What do the screens show for `Cc1ccc(-c2csc(NC(=O)CCCc3cccs3)n2)cc1`?
MDM2 E3 inh: -9; RAM network inh: 4; BB579 growth dn: -22; Yeast lifespan up: 0; Measles CPE: 7

What do the screens show for `O=C(NCc1cccnc1)c1ccc(S(=O)(=O)N2CCCCC2)cc1`?
MDM2 E3 inh: -11; RAM network inh: 0; BB579 growth dn: -80; INS promoter inh: 6; Yeast lifespan up: 115*; Measles CPE: 10

What do the screens show for `COCCNC(=O)c1c(N)n(-c2cccc(C)c2)c2nc3ccccc3nc12`?
MDM2 E3 inh: -9; RAM network inh: 10.0*; BB579 growth dn: -28; Yeast lifespan up: 2; Measles CPE: 6

What do the screens show for `S=C(NCc1ccco1)N/N=C/c1ccc(Cl)cc1`?
MDM2 E3 inh: 0; RAM network inh: 3; BB579 growth dn: -39; INS promoter inh: -43; Yeast lifespan up: -3; Measles CPE: 6

What do the screens show for `Cc1ccc(OC(C)C(=O)Nc2ccc(S(=O)(=O)Nc3cc(C)on3)cc2)cc1` (stereo not drawn)?
MDM2 E3 inh: -14; RAM network inh: 2; BB579 growth dn: -24; INS promoter inh: 33; Yeast lifespan up: -4; Measles CPE: 4

What do the screens show for `CC(=NCCN1CCN(C(C)=C2C(=O)c3ccccc3C2=O)CC1)C1=C(O)CC(C)(C)CC1=O`?
MDM2 E3 inh: 23; RAM network inh: -1; BB579 growth dn: -41; INS promoter inh: 15; Yeast lifespan up: 31*; Measles CPE: 5

Results for CCN(CC)S(=O)(=O)c1ccc(NC(=O)COC(=O)CNS(=O)(=O)/C=C/c2ccccc2)cc1 ?
MDM2 E3 inh: 20; RAM network inh: 8.4*; BB579 growth dn: -40; Yeast lifespan up: 0; Measles CPE: 4

Results for Cc1nn(-c2ccccc2)nc1C(=O)Nc1nnc(C(F)(F)F)s1 ?
MDM2 E3 inh: -6

How did CCN(CC)S(=O)(=O)c1ccc(-c2nnco2)cc1 do in these assays?
MDM2 E3 inh: -19; RAM network inh: 2; BB579 growth dn: 2; Yeast lifespan up: -3; Measles CPE: 2

Results for O=[N+]([O-])c1cc(S(=O)(=O)Nc2ccccc2)ccc1NCc1ccccc1 ?
MDM2 E3 inh: -15; RAM network inh: 7; BB579 growth dn: 0; INS promoter inh: 11; Yeast lifespan up: 5; Measles CPE: 37*

How did Nc1cc(Cl)ccc1Oc1ccccc1 do in these assays?
MDM2 E3 inh: -12; RAM network inh: 2; BB579 growth dn: -59; INS promoter inh: 45; Yeast lifespan up: -5; Measles CPE: 11

What do the screens show for `CC12CC(c3ccccc3O1)C(C(=O)N1CCOCC1)C(=O)N2` (stereo not drawn)?
MDM2 E3 inh: -5; RAM network inh: 0; BB579 growth dn: -42; INS promoter inh: 71*; Yeast lifespan up: -14; Measles CPE: 9

Results for COc1cc(-n2c(N)c(C(=O)NCc3ccco3)c3nc4ccccc4nc32)cc(OC)c1OC ?
MDM2 E3 inh: -12; RAM network inh: 11*; BB579 growth dn: -27; INS promoter inh: -29; Yeast lifespan up: 4; Measles CPE: 13

Results for O=C1C2C3C=CC(CC3)C2C(=O)N1c1ccccc1[N+](=O)[O-] (stereo not drawn) ?
MDM2 E3 inh: -10; RAM network inh: 1; INS promoter inh: 7

How did Oc1ccc(CN2CCc3ccccc3C2)c2cccnc12 do in these assays?
MDM2 E3 inh: 12; RAM network inh: 0; BB579 growth dn: -17; INS promoter inh: 14; Yeast lifespan up: 1; Measles CPE: 3
